According to ChEMBL document CHEMBL4014308, “Amphiphilic Tobramycin-Lysine Conjugates Sensitize Multidrug Resistant Gram-Negative Bacteria to Rifampicin and Minocycline” (J Med Chem, 2017):
Activity calls are given as the source filed them. The calls are words filed in the database; no cut-off is given here.

What was measured:
Type in all cases: functional
Acinetobacter baumannii [1] = experiment: Antibacterial activity against Acinetobacter baumannii isolate CAN-ICU 63169 after 18 hrs by microtiter dilution assay; details: isolate CAN-ICU 63169, 18 h
Summary of the method: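 Broth microdilution per CLSI. Overnight culture adjusted to 0.5 McFarland in saline, diluted 1:50 in Mueller-Hinton broth, and added to an equal volume of 2-fold serial compound dilutions in MHB. Incubated 18 h at 37 °C. MIC taken as the lowest concentration with no visible growth.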

Pseudomonas aeruginosa [2] = experiment: Antibacterial activity against multidrug/extremely drug-resistant/colistin-susceptible Pseudomonas aeruginosa isolate 100036 after 18 hrs by microtiter dilution assay; details: isolate 100036, 18 h
Summary of the method: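 Broth microdilution following CLSI guidelines. An overnight culture was adjusted to 0.5 McFarland in saline, then diluted 1:50 in Mueller-Hinton broth. This inoculum was added in equal volume to 2-fold serial dilutions of agent in MHB and incubated 18 h at 37 °C. MIC was the lowest concentration with no visible growth.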

Pseudomonas aeruginosa [3] = experiment: Synergistic antibacterial activity against Pseudomonas aeruginosa PAO1 after 18 hrs in presence of rifampicin by checkerboard assay; details: PAO1, 18 h
Summary of the method: (§1)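 Checkerboard in MHB: antibiotic diluted along one axis and adjuvant along the other (10 × 7 matrix). Inoculum was a 1:50 dilution in MHB of a 0.5 McFarland saline suspension; incubated 18 h at 37 °C. Each FIC = concentration in the no-growth well divided by the MIC alone; FIC index = sum of both FICs. ≤0.5 synergy, 0.5–4 no interaction, ≥4 antagonism.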

Pseudomonas aeruginosa [4] = experiment: Synergistic antibacterial activity against Pseudomonas aeruginosa PAO1 after 18 hrs in presence of colistin by checkerboard assay; details: PAO1, 18 h; summary of the method: as §1
Pseudomonas aeruginosa [5] = experiment: Synergistic antibacterial activity against Pseudomonas aeruginosa PAO1 after 18 hrs in presence of gentamicin by checkerboard assay; details: PAO1, 18 h; summary of the method: as §1
Pseudomonas aeruginosa [6] = experiment: Potentiation of minocycline-induced antibacterial activity against Pseudomonas aeruginosa PAO1 at 4 ug/ml after 18 hrs by checkerboard assay
Summary of the method: (§2)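 Checkerboard in Mueller-Hinton broth: antibiotic serially diluted along one axis and adjuvant along the other (10 × 7 matrix). Inoculum from a 0.5 McFarland saline suspension diluted 1:50 in MHB; 18 h at 37 °C, then plate read. MIC is the lowest concentration with no growth. FIC of each agent is its concentration in a no-growth well divided by its MIC alone; FIC index is the sum of both. FIC index ≤0.5 counts as synergy.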

Pseudomonas aeruginosa [7] = experiment: Potentiation of rifampicin-induced antibacterial activity against Pseudomonas aeruginosa PAO1 at 4 ug/ml after 18 hrs by checkerboard assay
Summary of the method: (§3)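 Checkerboard in MHB with a 10 × 7 matrix: antibiotic serially diluted along one axis, adjuvant along the other. Inoculum was a 1:50 dilution of a 0.5 McFarland suspension, incubated 18 h at 37 °C and read on a plate reader. Each FIC is the concentration in a no-growth well divided by the MIC alone; FIC index is their sum, with ≤0.5 taken as synergy.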

Pseudomonas aeruginosa [8] = experiment: Potentiation of colistin-induced antibacterial activity against Pseudomonas aeruginosa PAO1 at 4 ug/ml after 18 hrs by checkerboard assay; summary of the method: as §2
Pseudomonas aeruginosa [9] = experiment: Potentiation of minocycline-induced antibacterial activity against multidrug/extremely drug-resistant/colistin-susceptible Pseudomonas aeruginosa isolate 100036 assessed as fold reduction in minocycline MIC at 4 ug/ml after 18 hrs by checkerboard assay relative to control
Summary of the method: (§4)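 Checkerboard in Mueller-Hinton broth, 10 × 7 matrix, with the adjuvant held at 4 µg/mL. Inoculum from a 0.5 McFarland suspension diluted 1:50; 18 h at 37 °C. Antibiotic MIC (lowest concentration with no growth) with adjuvant is compared with the antibiotic MIC alone, giving a fold reduction.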

Pseudomonas aeruginosa [10] = experiment: Potentiation of rifampicin-induced antibacterial activity against multidrug/extremely drug-resistant/colistin-susceptible Pseudomonas aeruginosa isolate 100036 assessed as fold reduction in rifampicin MIC at 4 ug/ml after 18 hrs by checkerboard assay relative to control; summary of the method: as §4
Pseudomonas aeruginosa [11] = experiment: Potentiation of rifampicin-induced antibacterial activity against multidrug/extremely drug-resistant/colistin-susceptible Pseudomonas aeruginosa isolate 100036 at 4 ug/ml after 18 hrs by checkerboard assay; summary of the method: as §2
Pseudomonas aeruginosa [12] = experiment: Potentiation of minocycline-induced antibacterial activity against multidrug/extremely drug-resistant/colistin-susceptible Pseudomonas aeruginosa isolate P262-101856 assessed as fold reduction in minocycline MIC at 4 ug/ml after 18 hrs by checkerboard assay relative to control; summary of the method: as §4
Pseudomonas aeruginosa [13] = experiment: Potentiation of rifampicin-induced antibacterial activity against multidrug/extremely drug-resistant/colistin-susceptible Pseudomonas aeruginosa isolate P259-96918 assessed as fold reduction in rifampicin MIC at 4 ug/ml after 18 hrs by checkerboard assay relative to control; summary of the method: as §4
Pseudomonas aeruginosa [14] = experiment: Potentiation of minocycline-induced antibacterial activity against multidrug/extremely drug-resistant/colistin-susceptible Pseudomonas aeruginosa isolate P259-96918 at 4 ug/ml after 18 hrs by checkerboard assay; summary of the method: as §2
Pseudomonas aeruginosa [15] = experiment: Potentiation of rifampicin-induced antibacterial activity against multidrug/extremely drug-resistant/colistin-susceptible Pseudomonas aeruginosa isolate P262-101856 assessed as fold reduction in rifampicin MIC at 4 ug/ml after 18 hrs by checkerboard assay relative to control; summary of the method: as §4
Pseudomonas aeruginosa [16] = experiment: Potentiation of rifampicin-induced antibacterial activity against multidrug/extremely drug-resistant/colistin-resistant Pseudomonas aeruginosa isolate 101243 at 4 ug/ml after 18 hrs by checkerboard assay; summary of the method: as §2
Acinetobacter baumannii [17] = experiment: Synergistic antibacterial activity against multidrug-resistant Acinetobacter baumannii AB030 after 18 hrs in presence of rifampicin by checkerboard assay; details: AB030, 18 h; summary of the method: as §3
Acinetobacter baumannii [18] = experiment: Synergistic antibacterial activity against multidrug-resistant Acinetobacter baumannii AB031 after 18 hrs in presence of minocycline by checkerboard assay; details: AB031, 18 h; summary of the method: as §3
Acinetobacter baumannii [19] = experiment: Potentiation of minocycline-induced antibacterial activity against multidrug-resistant Acinetobacter baumannii AB031 at 4 ug/ml after 18 hrs by checkerboard assay; summary of the method: as §2
Acinetobacter baumannii [20] = experiment: Potentiation of rifampicin-induced antibacterial activity against multidrug-resistant Acinetobacter baumannii AB031 at 4 ug/ml after 18 hrs by checkerboard assay; summary of the method: as §2
Pseudomonas aeruginosa [21] = experiment: Bactericidal activity against Pseudomonas aeruginosa PAO1 at 2 times antibacterial MIC after 30 mins
Summary of the method: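 Time-kill with P. aeruginosa PAO1. A 0.5 McFarland suspension was diluted 1:50 in LB broth and exposed to agent in PBS (pH 7.2) at 1/2×, 1×, 2× or 4× MIC at 37 °C for 6 h. Samples at 0, 10, 30, 60, 90, 120, 240 and 360 min were serially diluted in PBS, plated on LB agar, and colonies counted after 20 h at 37 °C.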

Pseudomonas aeruginosa [22] = experiment: Induction of cytoplasmic membrane depolarization in Pseudomonas aeruginosa PAO1 up to 1200 secs by diSC3-5 staining based fluorescence assay
Summary of the method: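 Mid-log PAO1 washed in 5 mM HEPES pH 7.4 with 20 mM glucose and resuspended to OD600 0.05. Cells were loaded with 0.2 mM EDTA and 0.4 µM diSC3-5 for 2 h at 37 °C in the dark, then equilibrated with 100 mM KCl for 30 min. Agent was added and fluorescence followed at 622/670 nm; agents tested at 32 µg/mL.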

## Cl.Cl.Cl.Cl.Cl.Cl.Cl.NCCCC[C@H](N)C(=O)N(CCCCCCCCCCCCO[C@@H]1[C@@H](O[C@H]2O[C@H](CO)[C@@H](O)[C@H](N)[C@H]2O)[C@H](N)C[C@H](N)[C@H]1O[C@H]1O[C@H](CN)[C@@H](O)C[C@H]1N)Cc1c2ccccc2c(Cl)c2ccccc12
Acinetobacter baumannii [1]
  MIC: 128 µg/mL
Pseudomonas aeruginosa [2]
  MIC: 32 µg/mL
Pseudomonas aeruginosa [3]
  MIC: 1 µg/mL
Pseudomonas aeruginosa [4]
  MIC: 1 µg/mL
Pseudomonas aeruginosa [5]
  MIC: 4 µg/mL
Pseudomonas aeruginosa [6]
  fractional inhibitory concentration index (FICI): 0.094
Pseudomonas aeruginosa [7]
  fractional inhibitory concentration index (FICI): 0.094
Pseudomonas aeruginosa [8]
  fractional inhibitory concentration index (FICI): 1.031
Pseudomonas aeruginosa [9]
  fold change (FC): 32
Pseudomonas aeruginosa [10]
  fold change (FC): 128
Pseudomonas aeruginosa [11]
  fractional inhibitory concentration index (FICI): 0.079
Pseudomonas aeruginosa [12]
  fold change (FC): 128
Pseudomonas aeruginosa [13]
  fold change (FC): 256
Pseudomonas aeruginosa [14]
  fractional inhibitory concentration index (FICI): 0.047
Pseudomonas aeruginosa [15]
  fold change (FC): 64
Pseudomonas aeruginosa [16]
  fractional inhibitory concentration index (FICI): 0.188
Acinetobacter baumannii [17]
  MIC: 8 µg/mL
Acinetobacter baumannii [18]
  MIC: 2 µg/mL
Acinetobacter baumannii [19]
  fractional inhibitory concentration index (FICI): 0.625
Acinetobacter baumannii [20]
  fractional inhibitory concentration index (FICI): 0.09
Pseudomonas aeruginosa [21]
  Activity: Active
Pseudomonas aeruginosa [22]
  Activity: Dose-dependent effect
